# Assay results published in ChEMBL document CHEMBL2390929, “New nitric oxide donating 1,2,4-triazole/oxime hybrids: synthesis, investigation of anti-inflammatory, ulceroginic liability and antiproliferative activities” (Bioorg Med Chem, 2013).
# Legend:
# [1] = Induction of nitric oxide release in phosphate buffer at pH 7.4 at 0.1 mM after 2 hrs by Griess method in presence of 0.5 mM of N-acetylcysteine; assay type: physicochemical; details: pH 7.4, 2 h, 100 µM
# How it was run: (§1)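 Compound in DMF diluted to final 10^-4 M in 1:1 50 mM phosphate buffer pH 7.4/MeOH with 5×10^-4 M N-acetylcysteine, 37 °C. Aliquot mixed with Griess reagent, 10 min at room temperature, A546 read. Nitrite quantified against sodium nitrite standards (10–80 nmol/mL); NO expressed as mol/mol. n = 4 reaction mixtures per compound.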
# [2] = test system: Rattus norvegicus; experiment: Gastrointestinal toxicity in albino rat assessed as ulcer index at 0.28 mmol/kg, po (reference value: 0.60 +/- 0.05); assay type: organism-based; details: in vivo
# [3] = Induction of nitric oxide release in phosphate buffer at pH 7.4 at 0.1 mM after 4 hrs by Griess method in presence of 0.5 mM of N-acetylcysteine; assay type: physicochemical; details: pH 7.4, 4 h, 100 µM; how it was run: as §1
# [4] = Induction of nitric oxide release in phosphate buffer at pH 7.4 at 0.1 mM after 1 hr by Griess method in presence of 0.5 mM of N-acetylcysteine; assay type: physicochemical; details: pH 7.4, 1 h, 100 µM; how it was run: as §1
# [5] = Induction of nitric oxide release in phosphate buffer at pH 7.4 at 0.1 mM after 3 hrs by Griess method in presence of 0.5 mM of N-acetylcysteine; assay type: physicochemical; details: pH 7.4, 3 h, 100 µM; how it was run: as §1
# [6] = test system: Rattus norvegicus; experiment: Antiinflammatory activity in albino rat assessed as inhibition of carrageenan-induced paw edema at 0.28 mmol/kg, po after 5 hrs relative to control; assay type: functional
# How it was run: (§2)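 Adult male albino rats (120–140 g), four per group, fasted 24 h with water allowed. Test agent suspended in 0.5% w/v aqueous CMC and given orally at 0.28 mmol/kg; controls received CMC alone. After 30 min, 0.1 mL fresh 1% carrageenan in saline was injected subplantar into the right hind paw and saline into the left. Paw thickness was measured by Vernier caliper; % inhibition = [(VR−VL)control − (VR−VL)treated]/(VR−VL)control ×100. Mean ± SEM, one-way ANOVA.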
# [7] = Induction of nitric oxide release in phosphate buffer at pH 7.4 at 0.1 mM after 5 hrs by Griess method in presence of 0.5 mM of N-acetylcysteine; assay type: physicochemical; details: pH 7.4, 5 h, 100 µM; how it was run: as §1
# [8] = test system: Rattus norvegicus; experiment: Antiinflammatory activity in albino rat assessed as inhibition of carrageenan-induced paw edema at 0.28 mmol/kg, po after 4 hrs relative to control; assay type: functional; how it was run: as §2
# [9] = test system: Rattus norvegicus; experiment: Antiinflammatory activity in albino rat assessed as inhibition of carrageenan-induced paw edema at 0.28 mmol/kg, po after 2 hrs relative to control; assay type: functional; how it was run: as §2
# [10] = test system: Rattus norvegicus; experiment: Antiinflammatory activity in albino rat assessed as inhibition of carrageenan-induced paw edema at 0.28 mmol/kg, po after 3 hrs relative to control; assay type: functional; how it was run: as §2
# [11] = Induction of nitric oxide release in phosphate buffer at pH 7.4 at 0.1 mM after 6 hrs by Griess method in presence of 0.5 mM of N-acetylcysteine; assay type: physicochemical; details: pH 7.4, 6 h, 100 µM; how it was run: as §1
# [12] = test system: Rattus norvegicus; experiment: Antiinflammatory activity in albino rat assessed as inhibition of carrageenan-induced paw edema at 0.28 mmol/kg, po after 1 hr relative to control; assay type: functional; how it was run: as §2
# [13] = test system: Rattus norvegicus; experiment: Gastrointestinal toxicity in albino rat assessed as histopathological analysis at 0.28 mmol/kg, po using haematoxylin and eosin staining by light microscopic analysis; assay type: organism-based; details: in vivo
# How it was run: (§3)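 Adult male albino rats (120–140 g, Minia University), groups of four, fasted 24 h with water allowed. Oral dose 0.28 mmol/kg suspended in 0.5% aqueous CMC; vehicle-only controls. Gastric sections dewaxed, stained with haematoxylin 5–7 min, differentiated in 1% HCl/70% alcohol, counterstained with 1% eosin 10 min. Cleared in xylene, mounted, examined by light microscopy at ×400.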
# [14] = test system: Rattus norvegicus; experiment: Gastrointestinal toxicity in albino rat assessed as capillary vasodilatation associated with accumulation of edema fluid in lamina propria at 0.28 mmol/kg, po using haematoxylin and eosin staining by light microscopic analysis; assay type: organism-based; details: in vivo; how it was run: as §3
# [15] = test system: Rattus norvegicus; experiment: Gastrointestinal toxicity in albino rat assessed as decreased in thickness with marked loss of mucosal membrane at areas of ulceration at 0.28 mmol/kg, po using haematoxylin and eosin staining by light microscopic analysis; assay type: organism-based; details: in vivo; how it was run: as §3
# [16] = test system: Rattus norvegicus; experiment: Gastrointestinal toxicity in albino rat assessed as acute inflammatory cell infiltrating its whole thickness and apparently destroying surface of epithelium at 0.28 mmol/kg, po using haematoxylin and eosin staining by light microscopic analysis; assay type: organism-based; details: in vivo; how it was run: as §3
# [17] = test system: Rattus norvegicus; experiment: Gastrointestinal toxicity in albino rat assessed as severe atrophic gastritis and gland atrophy at 0.28 mmol/kg, po using haematoxylin and eosin staining by light microscopic analysis; assay type: organism-based; details: in vivo; how it was run: as §3
# [18] = test system: Rattus norvegicus; experiment: Gastrointestinal toxicity in albino rat assessed as apoptotic glandular epithelial cells at 0.28 mmol/kg, po using haematoxylin and eosin staining by light microscopic analysis; assay type: organism-based, Epithelial cell; details: in vivo; how it was run: as §3
# [19] = test system: Rattus norvegicus; experiment: Gastrointestinal toxicity in albino rat assessed as acute inflammatory cell infiltrating its whole thickness and apparently destroying epithelial lining of gastric pits at 0.28 mmol/kg, po using haematoxylin and eosin staining by light microscopic analysis; assay type: organism-based, Stomach; details: in vivo; how it was run: as §3
Activity [1],Activity [3],Activity [4],Activity [5],Activity [7],Activity [11],Compound,UI [2],inhibition in vivo at 280 µmol/kg [6],inhibition in vivo at 280 µmol/kg [8],inhibition in vivo at 280 µmol/kg [9],inhibition in vivo at 280 µmol/kg [10],inhibition in vivo at 280 µmol/kg [12],Activity [13],Activity [14],Activity [15],Activity [16],Activity [17],Activity [18],Activity [19]
0.11 mol/mol,0.19 mol/mol,0.08 mol/mol,0.14 mol/mol,0.14 mol/mol,0.12 mol/mol,CCn1c(SC/C(=N/O)c2ccccc2)nnc1-c1ccc(OC)cc1,2.53,71%,78%,72%,75%,69%,–,–,–,–,–,–,–
0.12 mol/mol,0.21 mol/mol,0.11 mol/mol,0.12 mol/mol,0.18 mol/mol,0.14 mol/mol,CCn1c(SC/C(=N/O)c2ccccc2)nnc1-c1cc(OC)c(OC)c(OC)c1,3.66,74%,79%,67%,69%,63%,–,–,–,–,–,–,–
–,–,–,–,–,–,C=CCn1c(SCC(=O)c2ccccc2)nnc1-c1ccccc1,2.44,66%,66%,58%,70%,43%,–,–,–,–,–,–,–
–,–,–,–,–,–,C=CCn1c(SCC(=O)c2ccccc2)nnc1-c1ccc(OC)cc1,5.34,61%,67%,53%,63%,49%,–,–,–,–,–,–,–
–,–,–,–,–,–,C=CCn1c(SCC(=O)c2ccccc2)nnc1-c1ccc(OC)c(OC)c1,4.26,62%,72%,63%,64%,61%,–,–,–,–,–,–,–
–,–,–,–,–,–,C=CCn1c(SCC(=O)c2ccccc2)nnc1-c1cc(OC)c(OC)c(OC)c1,6.39,60%,66%,62%,66%,49%,–,–,–,–,–,–,–
–,–,–,–,–,–,CCn1c(SCC(=O)c2ccccc2)nnc1-c1ccccc1,4.49,51%,63%,55%,61%,52%,–,–,–,–,–,–,–
–,–,–,–,–,–,CCn1c(SCC(=O)c2ccccc2)nnc1-c1ccc(OC)cc1,6.59,61%,70%,60%,67%,53%,–,–,–,–,–,–,–
–,–,–,–,–,–,CCn1c(SCC(=O)c2ccccc2)nnc1-c1ccc(OC)c(OC)c1,7.36,69%,73%,55%,61%,42%,Non-toxic,–,–,–,–,–,–
–,–,–,–,–,–,CCn1c(SCC(=O)c2ccccc2)nnc1-c1cc(OC)c(OC)c(OC)c1,3.42,59%,72%,41%,49%,29%,–,–,–,–,–,–,–
–,–,–,–,–,–,O=C(CSc1nnc(-c2ccccc2)n1-c1ccccc1)c1ccccc1,9.58,63%,68%,60%,64%,53%,–,–,–,–,–,–,–
–,–,–,–,–,–,COc1ccc(-c2nnc(SCC(=O)c3ccccc3)n2-c2ccccc2)cc1,8.74,61%,68%,57%,58%,52%,–,–,–,–,–,–,–
–,–,–,–,–,–,COc1ccc(-c2nnc(SCC(=O)c3ccccc3)n2-c2ccccc2)cc1OC,9.41,59%,65%,57%,59%,56%,–,–,–,–,–,–,–
–,–,–,–,–,–,COc1cc(-c2nnc(SCC(=O)c3ccccc3)n2-c2ccccc2)cc(OC)c1OC,5.29,72%,73%,51%,68%,44%,–,–,–,–,–,–,–
0.1 mol/mol,0.16 mol/mol,0.06 mol/mol,0.13 mol/mol,0.22 mol/mol,0.17 mol/mol,C=CCn1c(SC/C(=N\O)c2ccccc2)nnc1-c1ccccc1,2.3,68%,77%,60%,65%,58%,–,–,–,–,–,–,–
0.12 mol/mol,0.15 mol/mol,0.09 mol/mol,0.12 mol/mol,0.15 mol/mol,0.14 mol/mol,C=CCn1c(SC/C(=N/O)c2ccccc2)nnc1-c1ccc(OC)cc1,1.14,57%,76%,66%,67%,61%,–,–,–,–,–,–,–
0.1 mol/mol,0.13 mol/mol,0.08 mol/mol,0.12 mol/mol,0.17 mol/mol,0.17 mol/mol,C=CCn1c(SC/C(=N/O)c2ccccc2)nnc1-c1cc(OC)c(OC)c(OC)c1,5.52,77%,73%,68%,70%,61%,–,–,–,–,–,–,–
–,–,–,–,–,–,COc1ccc2c(c1)c(CC(=O)O)c(C)n2C(=O)c1ccc(Cl)cc1 [INDOMETHACIN],63.45,87%,83%,67%,74%,51%,–,Toxic,Toxic,Toxic,Toxic,Toxic,Toxic
